Experimental data from different studies.
Each line is one published result; the experiments were not run side by side.
Target: Cytochrome P450 2C8 (CYP2C8, Homo sapiens, UniProt P10632)
Effect on: enzyme activity
Mode: inhibitor

| Compound | test | test system | setting | quantity | value |
| --- | --- | --- | --- | --- | --- |
| C[C@@H](c1ccc2nccn2c1)n1nnc2ncc(-c3cnn(C)c3)nc21 |  | human, liver microsomes | pH 7.4 | IC50 | 16 µM |
| N#C[C@H](C[C@@H]1CCCNC1=O)NC(=O)[C@H](CC1CC1)NC(=O)c1cc2cccc(Cl)c2[nH]1 |  | human, liver microsomes |  | IC50 | 3.9 µM |
| C=CC(=O)Nc1cc(Nc2nccc(Nc3cc(Cl)c(F)cc3C(C)(C)O)n2)c(OC)cc1N1CC[C@@H](N(C)C)C1 |  | human, liver microsomes |  | IC50 | > 30 µM |
| COc1ccn2c(Nc3ccccc3F)c(-c3ccncn3)nc2c1 |  |  |  | IC50 | 1 µM |
| NS(=O)(=O)NCCNc1nonc1C(=NO)Nc1ccc(F)c(Br)c1 |  |  |  | IC50 | > 10 µM |
| CCc1cc(/C(C)=N/OCc2ccc(C3CCCCC3)c(C(F)(F)F)c2)ccc1CN1CC(C(=O)O)C1 |  | human, liver microsomes | 20 min | IC50 | > 1.1 µM |
| Ic1ccc(CSCn2ccnc2)cc1 |  |  | 30 min, pH 7.4 | IC50 | 0.566 µM |
| Cc1cc(C)c2c(c1)[C@@H](N(Cc1cc(C(F)(F)F)cc(C(F)(F)F)c1)c1nnn(C)n1)CCCN2C[C@H]1CC[C@H](C(=O)O)CC1 |  | human, liver microsomes | pH 7.4 | Ki | 1.3 µM |
| Cc1ccc2nc(-c3ccccc3)c(CNc3ccc(F)cc3)n2c1 |  |  |  | IC50 | 1 µM |
| Cc1cc2c(F)c(Oc3ncnn4cc(OC[C@@H](C)O)c(C)c34)ccc2[nH]1 | fluorescence |  | 15 min | IC50 | 3.08 µM |
